For 80 compounds, activation and AC50 results are on record in PubChem BioAssay AID493228 (Broad Institute, 2011).

By AC50 is commonly meant the concentration giving half of the maximal activity seen.

SMILES strings stand for the structures. Where “and” joins values, the source holds several entries; their conditions need not be identical. Equal values may be shown once. Records with an inconclusive call do not appear. Calls of active or inactive are those of the source.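 Rule for the calls: active = fitted dose curve passes 500% activation at or below the top valid tested dose; inconclusive = no clear call, values can overlap the other calls; inactive = the rest, opposite-direction activity included.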

System in one test: not listed separately
Put plainly: HIF reporter activators, metal chelation test – cell-based, iron medium, luminescence, U2OS, dry powder, mechanism study for HIF activator project, dose response (AID 493228). Conditions: U2OS HRE-luciferase reporter, iron medium, luminescence; at 38 µM (top of the series). The method, boiled down: (§1)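 system = U2OS 3×HRE-luciferase reporter cells | input = 6,000 cells/well | compound = 8 concentrations, 3-fold spacing | technique = luciferase luminescence with Steady-Glo reagent | buffer or medium = medium supplemented with ferric nitrate, 50 µM final | timing = 24 h cell plating, 24 h compound exposure, 37 °C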
Background: Reporter assays use an easily measured gene product as a stand-in for the process of interest.
Take `CN1CCN(C(=O)c2cc(-c3ccccc3)on2)CC1`: the activation is 4.95% (inactive).
Consider `c1ccc(-c2nnc(-c3ccccn3)nc2Nc2cnc3ccccc3n2)cc1`, for which the activation is 299% (inactive).
On the same count and under the same terms, then `O=C(NCc1ccccc1)c1cc(-c2ccccc2)on1`, with 65.7% (inactive); and `c1ccc(-c2nnc(-c3ccccn3)nc2N2CCC(C3CCCCC3)C2)cc1` (stereo not given), with 17.7% (inactive).
The same measure, in the same setting: then `O=C(NC1Cc2ccccc2C1)c1cc(-c2ccccc2)on1`, with 175% (inactive); and `O=C(c1cc(-c2ccccc2)on1)N1CCN(c2ccncc2)CC1`, with -9.52% (inactive); and `c1ccc(-c2nnc(-c3ccccn3)nc2NCCCN2CCOCC2)cc1`, with 168% (inactive).
On to `Oc1ccc(CNC2CCc3ccccc32)c2cccnc12` (stereo not given), for which the activation is -90.3% (inactive).
On the same count and under the same terms, then `O=C(Nc1cnc2ccccc2c1)c1cc(-c2ccccc2)on1`, with 26% (inactive); and `Cc1ccc(CNC(=O)c2cc(-c3ccccc3)on2)cc1`, with 13.2% (inactive).
The same measure, in the same setting: then `c1ccc(-c2nnc(-c3ccccn3)nc2N2CCC(c3ccccc3)C2)cc1` (stereo not given), with 313% (inactive); and `Oc1ccc(CN2CCc3ccccc3C2)c2cccnc12`, with -88.2% (inactive) and -90.7% (inactive).
Still for that read-out and setting: then `Cn1c(-c2ccccc2)cnc1NC(=O)c1cc(-c2ccccc2)on1`, with 23.2% (inactive); and `Cn1c(NC(=O)c2cc(-c3ccccc3)on2)nc2ccccc21`, with 4.17% (inactive); and `O=C(NCCN1CCCCC1)c1cc(-c2ccccc2)on1`, with 64.1% (inactive).
As for `c1ccc(-c2nnc(-c3ccccn3)nc2NCCc2ccccn2)cc1`, the activation is 460% (inactive).
On the same count and under the same terms, then `c1ccc(-c2cccc(CNc3nc(-c4ccccn4)nnc3-c3ccccc3)c2)cc1`, with 113% (inactive).
On the same count and under the same terms, then `CN(C)CCNC(=O)c1cc(-c2ccccc2)on1`, with 36.8% (inactive); and `OCC1CCN(Cc2ccc(O)c3ncccc23)CC1`, with -91.5% (inactive).
With `COc1ccccc1N1CCN(Cc2ccc(O)c3ncccc23)CC1`, the activation was -77.4% (inactive).
With `O=C(Nc1nc(-c2ccccc2)cs1)c1cc(-c2ccccc2)on1`, the activation is -5.37% (inactive).
Same read-out and setting: then `c1ccc(-c2cnc(Nc3nc(-c4ccccn4)nnc3-c3ccccc3)s2)cc1`, with -26.9% (inactive); and `N#CC1(c2ccccc2)CCN(Cc2ccc(O)c3ncccc23)CC1`, with 10.5% (inactive).
In the case of `C[C@@H](Nc1nc(-c2ccccn2)nnc1-c1ccccc1)C1CCCCC1`, the activation was 419% (inactive).
The same measure, in the same setting: then `CN1CCN(c2nc(-c3ccccn3)nnc2-c2ccccc2)CC1`, with 315% (inactive); and `CC1CN(Cc2ccc(O)c3ncccc23)CC(C)O1` (stereo not given), with -85.2% (inactive); and `c1ccc(-c2nnc(Nc3nc(-c4ccccn4)nnc3-c3ccccc3)s2)cc1`, with 67% (inactive).
Still for that read-out and setting: then `O=C(Nc1cn2ccccc2n1)c1cc(-c2ccccc2)on1`, with 36% (inactive); and `Cc1cccc(NC(=O)c2cc(-c3ccccc3)on2)n1`, with 47.5% (inactive); and `c1ccc(-c2nnc(-c3ccccn3)nc2NCC2CCOCC2)cc1`, with 226% (inactive).
Still for that read-out and setting: then `O=C(Nc1nc2ccccc2s1)c1cc(-c2ccccc2)on1`, with 22.7% (inactive); and `Oc1ccc(CN2CCC3CCCCC3C2)c2cccnc12` (stereo not given), with -92.3% (inactive); and `O=C(Nc1ccc2ccccc2n1)c1cc(-c2ccccc2)on1`, with 10.3% (inactive).
On to `CC(C)(C)OC(=O)N1CCN(Cc2ccc(O)c3ncccc23)CC1`, for which the activation was 10.8% (inactive).
As to `Cn1c(-c2ccccc2)cnc1Nc1nc(-c2ccccn2)nnc1-c1ccccc1`, the activation is -7.02% (inactive).
As for `Cc1cccc(Nc2nc(-c3ccccn3)nnc2-c2ccccc2)n1`, the activation was 306% (inactive).
Still for that read-out and setting: then `OCCCNc1nc(-c2ccccn2)nnc1-c1ccccc1`, with 310% (inactive).
Still for that read-out and setting: then `Cc1ccc(NC(=O)c2cc(-c3ccccc3)on2)cn1`, with -1.64% (inactive).
On to `O=C(Nc1ncc(-c2ccccc2)o1)c1cc(-c2ccccc2)on1`, for which the activation is 22.7% (inactive).
Take `CN(C)c1nc(-c2ccccn2)nnc1-c1ccccc1`: the activation was 80.9% (inactive).
Take `O=C(Nc1ncc2ccccc2n1)c1cc(-c2ccccc2)on1`: the activation is 196% (inactive).
Same read-out and setting: then `Cc1ccc(Nc2nc(-c3ccccn3)nnc2-c2ccccc2)cn1`, with 473% (inactive).
On the same count and under the same terms, then `CC(C)(C)c1ccc(CNc2nc(-c3ccccn3)nnc2-c2ccccc2)cc1`, with 246% (inactive); and `Oc1ccc(CNC2Cc3ccccc3C2)c2cccnc12`, with -87.7% (inactive).
Take `O=C(NC1CCc2ccccc2C1)c1cc(-c2ccccc2)on1` (stereo not given): the activation is 2.06% (inactive).
Same read-out and setting: then `c1ccc(-c2csc(Nc3nc(-c4ccccn4)nnc3-c3ccccc3)n2)cc1`, with 73.9% (inactive); and `O=C(c1cc(-c2ccccc2)on1)N1CCC(N2CCOCC2)CC1`, with 9.93% (inactive); and `Oc1ccc(CN2CCC(Cc3ccccc3)CC2)c2cccnc12`, with 27% (inactive).
On the same count and under the same terms, then `C=CCNc1nc(-c2ccccn2)nnc1-c1ccccc1`, with 288% (inactive); and `O=C(Nc1nnc(-c2ccccc2)s1)c1cc(-c2ccccc2)on1`, with -5.78% (inactive).
Same read-out and setting: then `c1ccc(-c2nnc(-c3ccccn3)nc2Nc2nc3ccccc3s2)cc1`, with -17.3% (inactive).
`Cc1ccccc1CNC(=O)c1cc(-c2ccccc2)on1`: the activation is 40.9% (inactive).
For the compound `O=C(c1cc(-c2ccccc2)on1)N1CCC(N2CCCC2)CC1`, the activation was 0.413% (inactive).
Turning to `c1ccc(-c2nnc(-c3ccccn3)nc2NCc2cccnc2)cc1`, the activation was 402% (inactive).
As for `c1ccc(-c2nnc(-c3ccccn3)nc2NCC2CC2)cc1`, the activation is 392% (inactive).

The subject of another test is U2OS HRE-luciferase reporter, iron medium, luminescence. Described as above.
Settings: not given
The method, boiled down:
as §1
As to `CC(C)(C)CCNc1nc(-c2ccccn2)nnc1-c1ccccc1`, the AC50 is 17 µM and 16.2 µM.
For the compound `C[C@H](Nc1nc(-c2ccccn2)nnc1-c1ccccc1)C1CCCCC1`, the AC50 was 18.9 µM.
As for `c1ccc(-c2nnc(-c3ccccn3)nc2NCc2ccccn2)cc1`, the AC50 is 27.7 µM.
In the case of `O=C(NCCCCO)c1cc(-c2ccccc2)on1`, the AC50 was 2.72 µM.
Turning to `c1ccc(CCNc2nc(-c3ccccn3)nnc2-c2ccccc2)cc1`, the AC50 is 20.9 µM.
Take `c1ccc(-c2nnc(-c3ccccn3)nc2N2CCC(N3CCOCC3)CC2)cc1`: the AC50 is 36 µM.
For `O=C(NCCCn1ccnc1)c1cc(-c2ccccc2)on1`, the AC50 is 6.23 µM.
Still for that read-out and setting: then `Cc1ccc(CNc2nc(-c3ccccn3)nnc2-c2ccccc2)cc1C`, with 13.6 µM.
The same measure, in the same setting: then `COc1cccc(CNc2nc(-c3ccccn3)nnc2-c2ccccc2)c1`, with 22.8 µM; and `CC(Nc1nc(-c2ccccn2)nnc1-c1ccccc1)c1ccccc1` (stereo not given), with 23.2 µM; and `COc1ccc(CNc2nc(-c3ccccn3)nnc2-c2ccccc2)cc1`, with 14.3 µM.
For the compound `c1ccc(CNc2nc(-c3ccccn3)nnc2-c2ccccc2)cc1`, the AC50 is 17 µM.
The same measure, in the same setting: then `O=C(NCCCN1CCOCC1)c1cc(-c2ccccc2)on1`, with 12 µM; and `Clc1cccc(CNc2nc(-c3ccccn3)nnc2-c2ccccc2)c1`, with 17.9 µM; and `O=C(NCCCO)c1cc(-c2ccccc2)on1`, with 7.47 µM.
Consider `c1ccc(-c2ccc(CNc3nc(-c4ccccn4)nnc3-c3ccccc3)cc2)cc1`, for which the AC50 was 9.24 µM.
Same read-out and setting: then `C[C@@H](Nc1nc(-c2ccccn2)nnc1-c1ccccc1)c1ccccc1`, with 20.7 µM; and `c1ccc(-c2nnc(-c3ccccn3)nc2NCC2CCCCC2)cc1`, with 18.2 µM.
For the compound `Cc1ccccc1CNc1nc(-c2ccccn2)nnc1-c1ccccc1`, the AC50 is 25 µM.
On the same count and under the same terms, then `O=C(NCCN1CCOCC1)c1cc(-c2ccccc2)on1`, with 12.4 µM; and `c1ccc(-c2nnc(-c3ccccn3)nc2NCCN2CCOCC2)cc1`, with 31.7 µM; and `CC(C)(C)CCNC(=O)c1cc(-c2ccccc2)on1`, with 23.1 µM.
Still for that read-out and setting: then `Cc1cccc(CNc2nc(-c3ccccn3)nnc2-c2ccccc2)c1`, with 17.3 µM.
On the same count and under the same terms, then `O=C(NCC1CC1)c1cc(-c2ccccc2)on1`, with 7.37 µM; and `CCCCNC(=O)c1cc(-c2ccccc2)on1`, with 7.93 µM.
